Laboratory results: ChEMBL document CHEMBL2034980, “N⁴-Phenyl-substituted 2-acetylpyridine thiosemicarbazones: cytotoxicity against human tumor cells, structure-activity relationship studies and investigation on the mechanism of action” (Bioorg Med Chem, 2012)
The source made the active and inactive calls.

Experiments:
MCF7 [1] = test: Induction of apoptosis in human MCF7 cells assessed as chromatin condensation at 1 uM after 48 hrs by DAPI staining; assay type: functional, cell-based
Outline: (§1)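 Cells were treated at 1 μM for 48 h, washed in PBS and fixed in 70% methanol for 30 min at room temperature. They were stained with 0.4 μg mL⁻¹ DAPI for 1 h in the dark, and nuclear condensation and fragmentation were scored by fluorescence microscopy (385–410 nm).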

T98G [2] = test: Induction of apoptosis in human T98G cells assessed as chromatin condensation at 1 uM after 48 hrs by DAPI staining; assay type: functional, cell-based; outline: as §1
T98G [3] = test: Induction of apoptosis in human T98G cells assessed as membrane blebbing at 1 uM after 48 hrs […]; assay type: functional, cell-based
MCF7 [4] = test: Induction of apoptosis in human MCF7 cells assessed as membrane blebbing at 1 uM after 48 hrs by DAPI staining; assay type: functional, cell-based
[5] = (§2) Cytotoxicity against human U87 cells expressing wild-type p53 after 48 hrs by MTT assay; assay type: functional, cell-based, U-87MG ATCC; conditions: U-87 MG, read-out: IC50
Outline: (§3)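 MTT assay. Cells were grown in DMEM with 10% FBS and penicillin/streptomycin at 37 °C under 5% CO2, seeded at 1–2×10^3 cells/well and treated 12 h later with 1×10^-12 to 1×10^-5 M ([…] from DMSO stock, final DMSO <0.5%) for 48 h. MTT was added at 0.5 mg mL⁻¹, formazan dissolved in DMSO and read at 570 nm. IC50 is the concentration giving 50% cytotoxicity. Quadruplicates, ≥3 independent experiments.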

U-87MG ATCC [6] = test: as §2; assay type: functional, cell-based; outline: as §3
T98G [7] = test: Induction of apoptosis in human T98G cells assessed as cell shrinkage at 1 uM after 48 hrs by DAPI staining; assay type: functional, cell-based
MCF7 [8] = test: Induction of apoptosis in human MCF7 cells assessed as irregularities in cellular shape at 1 uM after 48 hrs by DAPI staining; assay type: functional, cell-based
MCF7 [9] = test: Induction of apoptosis in human MCF7 cells assessed as chromatin condensation at 1 uM after 48 hrs by acridine orange/ethidium bromide staining-based microscopy; assay type: functional, cell-based
Outline: (§4)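 After 48 h at 1 μM, cells were incubated for 15 min in serum-free medium containing 1 μg mL⁻¹ acridine orange and 1 μg mL⁻¹ ethidium bromide. The medium was removed and cells imaged by inverted fluorescence microscopy (530–650 nm). Green/orange nuclear patterns and acidic cytoplasmic vacuoles were scored.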

U-87MG ATCC [10] = test: Induction of apoptosis in human U87 cells assessed as chromatin condensation at 1 uM after 48 hrs by DAPI staining; assay type: functional, cell-based; outline: as §1
MCF7 [11] = test: Induction of apoptosis in human MCF7 cells assessed as cell shrinkage at 1 uM after 48 hrs by DAPI staining; assay type: functional, cell-based
U-87MG ATCC [12] = test: Induction of apoptosis in human U87 cells assessed as chromatin condensation at 1 uM after 48 hrs by acridine orange/ethidium bromide staining-based microscopy; assay type: functional, cell-based; outline: as §4
[13] = Haemolytic activity in human RBC after 1 hr by photometry; assay type: ADME, cell-based; conditions: Erythrocyte
Outline: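 Human EDTA blood was spun at 700xg for 10 min and the erythrocytes washed three times in cold PBS pH 7.4, then resuspended in it. Cells were incubated with varying compound concentrations for 1 h at 37 °C with shaking. After centrifugation, released haemoglobin was read at 540 nm to give the IC50. Mean ± SD, n = 4.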

U-87MG ATCC [14] = test: Induction of apoptosis in human U87 cells assessed as appearance of autophagolysosomes at 1 uM after 48 hrs by acridine orange/ethidium bromide staining-based microscopy; assay type: functional, cell-based; outline: as §4
MCF7 [15] = test: Cytotoxicity against human MCF7 cells after 48 hrs by MTT assay; assay type: functional, cell-based; conditions: for IC50: MCF7, 48 h, read-out: IC50; outline: as §3
T98G [16] = test: Induction of apoptosis in human T98G cells assessed as appearance of autophagolysosomes at 1 uM after 48 hrs by acridine orange/ethidium bromide staining-based microscopy; assay type: functional, cell-based; outline: as §4
T98G [17] = test: Induction of apoptosis in human T98G cells assessed as chromatin condensation at 1 uM after 48 hrs by acridine orange/ethidium bromide staining-based microscopy; assay type: functional, cell-based; outline: as §4
MCF7 [18] = test: Induction of apoptosis in human MCF7 cells assessed as appearance of autophagolysosomes at 1 uM after 48 hrs by acridine orange/ethidium bromide staining-based microscopy; assay type: functional, cell-based; outline: as §4
T98G [19] = test: Induction of apoptosis in human T98G cells assessed as irregularities in cellular shape at 1 uM after 48 hrs by DAPI staining; assay type: functional, cell-based
U-87MG ATCC [20] = test: Induction of apoptosis in human U87 cells assessed as membrane blebbing at 1 uM after 48 hrs by DAPI staining; assay type: functional, cell-based
MCF7 [21] = test: Induction of apoptosis in human MCF7 cells assessed as DNA fragmentation at 1 uM after 48 hrs by DAPI staining; assay type: functional, cell-based; outline: as §1
U-87MG ATCC [22] = test: Induction of apoptosis in human U87 cells assessed as irregularities in cellular shape at 1 uM after 48 hrs by DAPI staining; assay type: functional, cell-based
U-87MG ATCC [23] = test: Induction of apoptosis in human U87 cells assessed as DNA fragmentation at 1 uM after 48 hrs by DAPI staining; assay type: functional, cell-based; outline: as §1
U-87MG ATCC [24] = test: Induction of apoptosis in human U87 cells assessed as cell shrinkage at 1 uM after 48 hrs by DAPI staining; assay type: functional, cell-based
T98G [25] = test: Cytotoxicity against human T98G cells expressing mutant p53 after 48 hrs by MTT assay; assay type: functional, cell-based; conditions: for IC50: read-out: IC50; outline: as §3
T98G [26] = test: Induction of apoptosis in human T98G cells assessed as DNA fragmentation at 1 uM after 48 hrs by DAPI staining; assay type: functional, cell-based; outline: as §1
Bos taurus [27] = organism: Bos taurus; test: Total inhibition of bovine brain tubulin polymerization at concentration close to compound solubility limit after 10 mins by spectrophotometry
Outline: (§5)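 Bovine brain tubulin (10 μM; 1 mg mL⁻¹) in 0.8 M monosodium glutamate with 1% DMSO was pre-incubated with compound (four twofold dilutions) at 30 °C, then cooled to 0 °C for 10 min. GTP (0.4 mM) was added and the temperature raised to 37 °C while A350 was followed.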

HeLa [28] = test: Induction of mitotic arrest in human HeLa cells assessed as nuclear condensation by Hoechst 33342 staining; assay type: functional; conditions: read-out: MEC
Outline: (§6)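 HeLa cells (8000/well, collagen-coated plates) were dosed in quadruplicate within 4–6 h of seeding with 10 twofold dilutions or vehicle (0.1% DMSO) for 18 h at 37 °C. Cells were fixed, stained with Hoechst 33342 and immunostained for phosphohistone H3 (Ser10) and α-tubulin, then analysed by automated imaging. Positivity threshold: mean of 28 vehicle wells +1 SD. Values reported as MDEC and EC50.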

HeLa [29] = test: Induction of mitotic arrest in human HeLa cells assessed as reduction in cell density by immunofluorescence staining; assay type: functional, cell-based
Outline: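 HeLa cells (8000/well), collagen-coated plates, dosed within 4-6 h of seeding in quadruplicate with 10 twofold dilutions or vehicle (DMSO 0.1% final); 18 h at 37 °C, 5% CO2. Formaldehyde fixation, Hoechst 33342 nuclear stain, anti-α-tubulin/anti-phosphohistone H3 immunostaining; automated high-content imaging. Cell density from nuclear counts; EC50 read from dose-response cell density curves.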

HeLa [30] = test: Induction of mitotic arrest in human HeLa cells assessed as reduction in tubulin intensity by Hoechst 33342 staining; assay type: functional; conditions: read-out: MEC; outline: as §6
Bos taurus [31] = organism: Bos taurus; test: Inhibition of bovine brain tubulin polymerization at 5 to 20 uM after 10 mins by spectrophotometry; outline: as §5
HeLa [32] = test: Induction of mitotic arrest in human HeLa cells assessed as mitotic index measuring phosphohistone H3-positive cells by Hoechst 33342 staining; assay type: functional; conditions: read-out: MEC; outline: as §6

SMILES	Activity (MCF7 [1])	Activity (T98G [2])	Activity (T98G [3])	Activity (MCF7 [4])	IC50 [5] [nM]	Activity (U-87MG ATCC [6])	Activity (T98G [7])	Activity (MCF7 [8])	Activity (MCF7 [9])	Activity (U-87MG ATCC [10])	Activity (MCF7 [11])	Activity (U-87MG ATCC [12])	IC50 [13] [nM]	Activity (U-87MG ATCC [14])	Activity (MCF7 [15])	IC50 (MCF7 [15]) [nM]	Activity (T98G [16])	Activity (T98G [17])	Activity (MCF7 [18])	Activity (T98G [19])	other results
CC(=NNC(=S)Nc1cccc(I)c1)c1ccccn1 (mixture of isomers)	Active	Active	Active	Active	84	Dose-dependent effect	Active	Active	Active	Active	Active	Active	> 10000	Active	Dose-dependent effect	45	Active	Active	Active	Active	Activity (U-87MG ATCC [20]): Active; Activity (MCF7 [21]): Active; Activity (U-87MG ATCC [22]): Active; Activity (U-87MG ATCC [23]): Active; Activity (U-87MG ATCC [24]): Active; Activity (T98G [25]): Dose-dependent effect; IC50 (T98G [25]): 61 nM; Activity (T98G [26]): Active
CC(=NNC(=S)Nc1cccc([N+](=O)[O-])c1)c1ccccn1 (mixture of isomers)	Active	Active	Active	Active	69	Dose-dependent effect	Active	Active	Active	Active	Active	Active	> 10000	Active	Dose-dependent effect	38	Active	Active	Active	Active	Activity (U-87MG ATCC [20]): Active; Activity (MCF7 [21]): Active; Activity (U-87MG ATCC [22]): Active; Activity (U-87MG ATCC [23]): Active; Activity (U-87MG ATCC [24]): Active; Activity (T98G [25]): Dose-dependent effect; IC50 (T98G [25]): 140 nM; Activity (T98G [26]): Active
CC(=NNC(=S)Nc1ccc(Cl)cc1)c1ccccn1 (mixture of isomers)	Active	Active	Active	Active	1.7	Dose-dependent effect	Active	Active	Active	Active	Active	Active	> 10000	Active	Dose-dependent effect	8.5	Active	Active	Active	Active	inhibition (Bos taurus [27]): inactive; minimal effective concentration (HeLa [28]): 5.8 µM; EC50 (HeLa [29]): 9200 nM; Activity (U-87MG ATCC [20]): Active; Activity (MCF7 [21]): Active; minimal effective concentration (HeLa [30]): 3.6 µM; inhibition (Bos taurus [31]): Active; Activity (U-87MG ATCC [22]): Active; Activity (U-87MG ATCC [23]): Active; minimal effective concentration (HeLa [32]): > 50 µM; Activity (U-87MG ATCC [24]): Active; Activity (T98G [25]): Dose-dependent effect; IC50 (T98G [25]): 5.9 nM; Activity (T98G [26]): Active
COc1cc2c(c(OC)c1OC)-c1ccc(OC)c(=O)cc1[C@@H](NC(C)=O)CC2 [COLCHICINE]	–	–	–	–	–	–	–	–	–	–	–	–	–	–	–	–	–	–	–	–	minimal effective concentration (HeLa [28]): 0.01 µM; EC50 (HeLa [29]): 30 nM; minimal effective concentration (HeLa [30]): 0.01 µM; minimal effective concentration (HeLa [32]): 0.02 µM
